Values after ≈ are worked out from the molar mass of the structure shown. Active and inactive are the calls of the source. The rule behind the calls is not given here.

This note sets out measurements from ChEMBL document CHEMBL5329191, “Optimization of the 2-arylquinazoline-4(3H)one scaffold for a selective and potent antitrypanosomal agent: modulation of the mechanism of action through chemical functionalization” (RSC Med Chem, 2023).

Series [1] in a line: Selectivity index, ratio of CC50 for mouse J774.1 cells to IC50 for Leishmania infantum amastigotes. Type of series: toxicity. The following applies: read-out: Ratio CC50/IC50. In short, it runs like this:
(§1)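 Cytotoxicity (CC50) was measured on murine J774.1A macrophages. Selectivity index is CC50 divided by parasite IC50 (promastigote, epimastigote or axenic amastigote). Values are the mean of three independent experiments.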

The test system of series [2] is Trypanosoma cruzi. Nature of the series: Induction of ROS production in Trypanosoma cruzi epimastigotes in presence of Cu2+. The series is classed as functional, organism-based. In short, it runs like this: (§2)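 Oxidative stress in parasite cultures was read fluorometrically with the 2,7-dichlorodihydrofluorescein diacetate (DCFH-DA) probe against a negative-control culture, and was also run with metal cations present.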

The test system of series [3] is Trypanosoma cruzi. Nature of the series: Induction of NO production in Trypanosoma cruzi epimastigotes at highest concentration by Griess method. The series is classed as functional. A digest of the protocol:
(§3)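 NO production in parasite cultures was measured at three test concentrations, either 25, 50 and 100 μM or 1, 5 and 10 μM depending on the compound.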
(In general: The Griess reaction detects nitrite, a stable product of nitric oxide.)

Series [4] concerns Leishmania infantum. Nature of the series: Induction of ROS production in Leishmania infantum promastigotes in presence of Fe3+. Type of series: functional, organism-based. In short, it runs like this: as §2
Series [5] deals with Leishmania infantum. Nature of the series: Induction of NO production in Leishmania infantum promastigotes at highest concentration by Griess method. The series is classed as functional. In short, it runs like this: as §3
Series [6] in a line: Selectivity index, ratio of CC50 for mouse J774.1 cells to IC50 for Leishmania infantum promastigotes. The following applies: read-out: Ratio CC50/IC50. The series is classed as toxicity. In short, it runs like this: as §1
Series [7] relates to Trypanosoma cruzi. The series is described as follows: Induction of ROS production in Trypanosoma cruzi epimastigotes in presence of Fe3+. The series is classed as functional, organism-based. A digest of the protocol: as §2
The subject of series [8] is Leishmania infantum. The series is described as follows: Antileishmanial activity against Leishmania infantum promastigotes assessed as decrease in IC50 in presence of copper(II). The series is classed as functional, organism-based. A digest of the protocol: (§4)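 Parasite proliferation was run in the presence of copper(II), iron(III) or zinc(II) salts, each at 1 μM.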

The subject of series [9] is Leishmania infantum. The series is described as follows: Induction of ROS production in Leishmania infantum promastigotes in presence of Cu2+. The series is classed as functional, organism-based. In short, it runs like this:
as §2

The subject of series [10] is Trypanosoma cruzi. Nature of the series: Induction of ROS production in Trypanosoma cruzi epimastigotes in presence of Zn2+. Type of series: functional, organism-based. A digest of the protocol:
as §2

Series [11] concerns Trypanosoma cruzi. Nature of the series: Antitrypanosomal activity against of Trypanosoma cruzi epimastigotes. The series is classed as functional, organism-based.
A short description of series [12]: Mutagenicity in Salmonella typhimurium TA98 assessed as number of revertant colonies at 270 uM by Ames test (reference value: 4). The series is classed as toxicity. Conditions: salmonella enterica subsp. enterica […]. In short, it runs like this: (§5)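 Ames reverse-mutation assay in Salmonella typhimurium TA 98. Revertant colonies were counted at five escalating dose levels alongside a zero-dose (spontaneous revertant) negative control and a 4-nitro-o-phenylenediamine positive control. A compound was called mutagenic when revertants exceeded twice the negative control at two consecutive dose levels.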
(In general: The Ames test detects mutagens through reverse mutation in bacteria.)

Series [13] concerns Leishmania infantum. The series is described as follows: Antileishmanial activity against Leishmania infantum promastigotes assessed as decrease in IC50 in presence of zinc(II). The series is classed as functional, organism-based. In short, it runs like this: as §4
Series [14] relates to Leishmania infantum. The series is described as follows: Antileishmanial activity against Leishmania infantum promastigotes. The series is classed as functional, organism-based.
The test system of series [15] is Leishmania infantum. The series is described as follows: Induction of NO production in Leishmania infantum promastigotes by Griess method. The series is classed as functional, organism-based. In short, it runs like this: as §3
The subject of series [16] is Trypanosoma cruzi. Nature of the series: […] activity against Trypanosoma cruzi epimastigotes assessed as change in parasites in presence of iron(III). Type of series: functional, organism-based. In short, it runs like this: as §4
Series [17] in a line: Mutagenicity in Salmonella typhimurium TA98 assessed as number of revertant colonies at 830 uM by Ames test (reference value: 4). The series is classed as toxicity. Conditions: salmonella enterica subsp. enterica […]. A digest of the protocol:
as §5

A short description of series [18]: Selectivity index, ratio of CC50 for mouse J774.1 cells to IC50 for Trypanosoma cruzi epimastigotes. Type of series: toxicity. The following applies: read-out: Ratio CC50/IC50. In short, it runs like this: as §1
Series [19] in a line: Mutagenicity in Salmonella typhimurium TA98 assessed as number of revertant colonies at 7500 uM by Ames test (reference value: 4). Conditions: salmonella enterica subsp. enterica […]. Type of series: toxicity. In short, it runs like this:
as §5

Series [20] is described as follows: Solubility of the compound by UV-Vis spectroscopy. The series is classed as physicochemical. A digest of the protocol:
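Solubility in μM was determined by UV-Vis spectroscopy.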

In series [21] the test system is Leishmania infantum. Nature of the series: Antileishmanial activity against Leishmania infantum promastigotes assessed as decrease in IC50 in presence of iron(III). Type of series: functional, organism-based. A digest of the protocol:
as §4

A short description of series [22]: Mutagenicity in Salmonella typhimurium TA98 assessed as number of revertant colonies at 2500 uM by Ames test (reference value: 4). Type of series: toxicity. Conditions: salmonella enterica subsp. enterica […]. In short, it runs like this:
as §5

In series [23] the test system is Leishmania infantum. Nature of the series: Antileishmanial activity against Leishmania infantum axenic amastigotes. Type of series: functional, organism-based.
The subject of series [24] is Leishmania infantum. Nature of the series: Induction of ROS production in Leishmania infantum promastigotes in presence of Zn2+. The series is classed as functional, organism-based. In short, it runs like this: as §2
Series [25] has as its system Trypanosoma cruzi. The series is described as follows: […] activity against Trypanosoma cruzi epimastigotes assessed as change in parasites in presence of zinc(II). Type of series: functional, organism-based. A digest of the protocol:
as §4

The nature of series [26]: Cytotoxicity against mouse J774.1 cells. The series is classed as toxicity, cell-based. In short, it runs like this:
as §1

A short description of series [27]: Mutagenicity in Salmonella typhimurium TA98 assessed as number of revertant colonies at 90 uM by Ames test (reference value: 4). Type of series: toxicity. The following applies: salmonella enterica subsp. enterica […]. In short, it runs like this: as §5
Series [28] concerns Trypanosoma cruzi. The series is described as follows: […] activity against Trypanosoma cruzi epimastigotes assessed as change in parasites in presence of copper(II). The series is classed as functional, organism-based. In short, it runs like this:
as §4

The test system of series [29] is Trypanosoma cruzi. The series is described as follows: Induction of NO production in Trypanosoma cruzi epimastigotes by Griess method. Type of series: functional, organism-based. In short, it runs like this:
as §3

Series [30] has as its system Leishmania infantum. The series is described as follows: Induction of ROS production in Leishmania infantum promastigotes by DCFH-DA staining based flow cytometry analysis. The series is classed as functional, organism-based. In short, it runs like this: as §2
Series [31] has as its system Trypanosoma cruzi. Nature of the series: Induction of ROS production in Trypanosoma cruzi epimastigotes by DCFH-DA staining based flow cytometry analysis. Type of series: functional, organism-based. A digest of the protocol:
as §2
A general note: Flow cytometry measures light scatter and fluorescence of single cells or particles in a stream.

Series [32] is described as follows: Mutagenicity in Salmonella typhimurium TA98 assessed as number of revertant colonies at 20 uM by Ames test (reference value: 4). The series is classed as toxicity. The following applies: salmonella enterica subsp. enterica […]. A digest of the protocol: as §5

On to `O=[N+]([O-])c1ccc(/C=N/N=c2\[nH]c(-c3cccc(Cl)c3)nc3ccccc23)o1`, for which the selectivity ratio was determined as 46.7 in series [1], 54 in series [6] and 60.2 in series [18]. Moreover, the result in series [2], in series [4], in [7], in series [8], in [9] and in [10] was Active. The result in [13], in series [21], in series [24], in series [30] and in [31] was Active. Further, the Activity is 1 µM in [3]; 2 µM in series [5]; 10 in series [12]; “Dose-Dependent Effect” in series [15]; 9.5 in series [17]; 9.5 in series [19]. Moreover, the values for the Activity in series [22], in series [27] and in [29] were 10.5, 3 and “Dose-Dependent Effect”, respectively. Besides, the IC50 (usually the point on the concentration scale where inhibition reaches its midpoint) in series [11] is 770 nM; in series [14] it was 770 nM; in [23] it was 890 nM. The outcome in series [16], in series [25] and in [28] was inactive. Besides, the solubility (commonly the concentration that dissolves in the medium under given conditions) in [20] was 7.11 µM (≈ 2.8 µg/mL). Also, in [26], half-maximal cytotoxicity (CC50) was put at 41600 nM.

In the case of `Nc1ccc([N+](=O)[O-])cc1N`, in series [32], the Activity is 365.
